Measured values taken from the array DNA melting data of Ke et al. (doi:10.1101/2024.01.08.574731).

What was measured:
[1] = folding enthalpy; higher = less favourable; fluorescence melt of hairpins on a sequencing array, two-state fit; settings: sodium 0.088 M
Procedure, shortened: (§1)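 Bootstrapped two-state fits yielded melting temperature and folding enthalpy for library hairpins. Cy3 fluorescence, with annealed Cy3 and quencher oligos, was imaged on a sequenced MiSeq flow cell in 50 mM Na-HEPES pH 8.0, 25 mM NaCl in 2.5 °C steps up to 60 °C, and normalised to pre-quench Cy3 and to control constructs. Four replicates were combined by inverse variance, and fitted temperatures were raised by 9.35 °C to match UV melts.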

[2] = melting temperature; fluorescence melt of hairpins on a sequencing array, two-state fit, raised by 9.35 °C to match UV melts; settings: sodium 0.088 M
Procedure, shortened: as §1

Sequence | folding enthalpy [1] [kcal/mol] | Tm [2] [°C]
GCCTAGCGAAAGCGCGGC (((..((....))..))) | -18.5 | 61.9
GCCTAGCGAAAGCTATGC ((.((((....)))).)) | -23.6 | 46.2
GCCTAGGGAAACTTGGGC (((.(.(....).).))) | -28.3 | 36.7
GCCTAGTCGAAAGACGGC (((..(((....)))))) | -21 | 51.6
GCCTATCCGAAAGGAGGC (((..(((....)))))) | -20.7 | 47.3
GCCTCAACGAAAGTTGGC (((..(((....)))))) | -12.4 | 42.9
GCCTCACGAAAGTGCGGC (((.(((....))).))) | -43.1 | 57.7
GCCTCACGAAAGTGGGC (((.(((....)))))) | -33.4 | 58.6
GCCTCAGGAAACTAAGGC ((((.((....)).)))) | -27.7 | 37.6
GCCTCCACGAAAGTGGGC (((..(((....)))))) | -7.76 | 46.9
GCCTCCCGAAAGGGGGC (((.(((....)))))) | -27.1 | 67.7
GCCTCCGAAAGGAACGGC ((((((....)))..))) | -25.3 | 46.9
GCCTCCGAAAGGAAGGGC ((((((....)))..))) | -22.3 | 50.2
GCCTCCGAAAGGACAGGC ((((((....)))..))) | -36.5 | 49.8
GCCTCCGAAAGGACGGGC ((((((....)))..))) | -24.5 | 48.6
GCCTCCGAAAGGACTGGC ((((((....)))..))) | -27.8 | 44.4
GCCTCCGAAAGGATCGGC ((((((....)))..))) | -24.2 | 45.3
GCCTCCGGAAACGAAGGC ((((.((....)).)))) | -28.3 | 48.8
GCCTCCGGAAACGGAAGC ((.((((....)))).)) | -22.7 | 45.9
GCCTCGCGAAAGCAACGC ((.(.((....)).).)) | -5.96 | 23.4
GCCTCGCGAAAGCAGGGC (((..((....))..))) | -20.6 | 60.8
GCCTCGCGAAAGCCCGGC (((..((....))..))) | -17.8 | 42.8
GCCTCGCGAAAGCGCAGC ((..(((....)))..)) | -9.54 | 39.8

Sequence | folding enthalpy [1] [kcal/mol] | Tm [2] [°C]
GCCTCGCGAAAGCGGCGC ((..(((....)))..)) | -16.4 | 58.5
GCCTCGCGAAAGCGGTGC ((..(((....)))..)) | -14.1 | 43.7
GCCTCGGGAAACTGGGGC (((.(.(....).).))) | -37.5 | 47.4
GCCTCTACGAAAGTAGGC (((..(((....)))))) | -12.2 | 47.9
GCCTCTGAAAAGAGGC ((((((....)))))) | -37.8 | 68.9
GCCTCTGGAAACAGGGGC (((.(((....))).))) | -45.3 | 57.4
GCCTGAGGAAACTTGGGC (((..((....))..))) | -29 | 42.3
GCCTGCGAAAGCAAAGGC ((((((....)))..))) | -26.9 | 59.3
GCCTGCGAAAGCAACGGC ((((((....)))..))) | -23.6 | 52.8
GCCTGCGAAAGCAATGGC ((((((....)))..))) | -23.8 | 56
GCCTGCGAAAGCATAGGC ((((((....)))..))) | -31.4 | 56
GCCTGGCGAAAGCAAAGC ((.(.((....)).).)) | -9.2 | 31.6
GCCTGGCGAAAGCACGGC (((..((....))..))) | -24.3 | 59.1
GCCTGGCGAAAGCATGGC (((..((....))..))) | -23.7 | 60.4
GCCTGGCGAAAGCCATGC ((.((((....)))).)) | -17.2 | 56.7
GCCTGGCGAAAGCCGAGC ((..(((....)))..)) | -13.5 | 49.5
GCCTGGCGAAAGCCGGC (((.(((....)))))) | -16.5 | 68.1
GCCTGGCGAAAGCCGTGC ((..(((....)))..)) | -12.9 | 48.8
GCCTGGCGAAAGCCTTGC ((..(((....)))..)) | -13 | 42.1
GCCTGGCGAAAGCGGGGC (((..((....))..))) | -27 | 64
GCCTGGCGAAAGCTCGGC (((..((....))..))) | -18.8 | 55.9
GCCTGGCGAAAGCTGGGC (((..((....))..))) | -28.2 | 64.4
